Source: PubChem
An excerpt weighted towards active compounds, which were near 0.6% of everything screened.
TNAP inh hi DEA: TNAP (human) inhibition, high acceptor | inhibition, % at 20 µM | P05186 | AID 1135 | 0.03% of 200,000 active | purified TNAP, CDP-star luminescence, 1 M DEA;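 active = over 50% inhibition of tissue-nonspecific alkaline phosphatase at 20 µM in the single-dose screen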
TNAP act hiacc: TNAP (human) activation, high acceptor | purified TNAP, CDP-star luminescence, 1 M DEA, 30 min; hits give high values; 0 = EDTA background, 1 = DMSO-only activity | activation factor at 20 µM | 200,000 tested, under 10 active;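 active = activation factor at least 2 at 20 µM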
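Test system – human TNAP · Doses – 20 µM single point · Incubation – 30 min, room temperature · Signal – luminescent substrate turnover signal · Read-out basis – activation factor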
Rad51 HR inh: blocks human Rad51 in homologous recombination | hRad51 DNA strand exchange, fluorescence dequenching | inhibition, % at 10 µM | 0.085% of 200,000 active | AID 1385;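 active = inhibition above 40% at the single screening dose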
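Read-out basis: percent inhibition relative to plate controls and blanks / Assay system: human Rad51 nucleoprotein filaments preassembled on unlabelled ssDNA / Timing: filaments 15 min 37 °C, then compound 30 min / Control set: per-plate controls and blanks / Technique: fluorescence dequenching at 485/520 nm / Compound: 10 µM final, single point / Also added: Fluorescein- and BHQ1-tagged 47-mer duplex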
PMI act: increases human mannose-6-phosphate isomerase activity. AID 1214. activation factor at 20 µM. 0.005% of 190,000 active. P34949. purified human PMI, coupled resazurin fluorescence, 20 min; hits give high values; 1 = vehicle control, 0 substrate-free wells;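 active = activation factor of 2 or more at 20 µM, relative to plate controls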
Target sequence (P34949 whole entry, looked up): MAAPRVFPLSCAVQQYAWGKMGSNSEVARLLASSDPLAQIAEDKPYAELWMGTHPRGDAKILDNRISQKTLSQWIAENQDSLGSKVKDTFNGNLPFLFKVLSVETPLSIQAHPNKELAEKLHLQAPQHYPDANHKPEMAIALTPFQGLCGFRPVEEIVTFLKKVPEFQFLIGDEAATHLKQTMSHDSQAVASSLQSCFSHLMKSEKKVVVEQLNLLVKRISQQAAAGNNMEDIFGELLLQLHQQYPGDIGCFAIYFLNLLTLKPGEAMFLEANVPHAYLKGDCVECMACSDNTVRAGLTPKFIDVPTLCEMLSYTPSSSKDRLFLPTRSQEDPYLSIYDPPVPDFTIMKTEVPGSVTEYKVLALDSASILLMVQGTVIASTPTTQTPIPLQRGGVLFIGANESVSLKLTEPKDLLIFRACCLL
TNAP inh no acc: TNAP (human) inhibition, acceptor-free conditions. purified TNAP, CDP-star luminescence, 30 min. inhibition, % at 20 µM. 0.26% of 200,000 active. AID 1012;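 active = tissue-nonspecific alkaline phosphatase inhibition above about 50% at 20 µM in the single-dose screen, limit read from the data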
PMI act hi M6P: activators of human phosphomannose isomerase at near-saturating mannose 6-phosphate; 0.34% of 190,000 active; P34949; coupled PMI enzyme assay, resazurin fluorescence, 20 min; hits give high values; 1 = untreated enzyme, 0 = substrate-free blank; AID 1216; activation factor at 20 µM;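 active = activation factor of 2 or more at 20 µM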
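test system = human PMI in coupled enzyme assay | medium = HEPES-buffered pH 7.4 with magnesium and detergent | also added = 1.0 mM mannose-6-phosphate substrate with 0.22 mM NADP+ | compound = 20 µM single dose | times = 20 min incubation at room temperature | measured by = resorufin fluorescence (Ex 544/Em 590 nm) from resazurin via diaphorase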
Large screens that a line does not name were inactive.

CCCn1c(CCC(=O)O)ccc1-c1ccccc1	none
O=C(CSc1ncn[nH]1)NCCC(c1ccccc1)c1ccccc1	TNAP inh hi DEA 51, TNAP inh no acc 55
CC(O)CC(C(=O)NNc1ccccc1)C(=O)NNc1ccccc1 (stereo not drawn)	PMI act hi M6P 2.5
Cc1cc(=S)[nH]c2ccccc12	PMI act hi M6P 2.1 (no result: Rad51 HR inh)
CCOC(=O)CC(NC(=O)c1cc2cc(Cl)cc(Cl)c2oc1=O)c1cccc([N+](=O)[O-])c1 (stereo not drawn)	none
COc1ccc(N=C(NN)c2ccc3ccccc3n2)cc1	PMI act hi M6P 2.3
CC(=O)/C(=N/Nc1ccccc1)N1CCOCC1	none
Cc1[nH]c(=O)c(C#N)c2c1CCCC2	none
Cc1cccc(NC(=O)Cn2cccc2)c1	none
CC(C)Oc1ccc(N2CC(C(=O)Nc3ccccn3)CC2=O)cc1 (stereo not drawn)	none
CCN1/C(=C/C=C/c2oc3ccc4ccccc4c3[n+]2CC)Oc2ccc3ccccc3c21	TNAP act hiacc 2
Oc1ccc(N=Nc2n[nH]c(-c3ccc(Br)cc3)n2)cc1	TNAP inh no acc 75
COc1ccc(-c2csc(NC(=O)CSc3ncn[nH]3)n2)cc1OC	none
Cc1[nH]nc(-c2ccc(O)c(C)c2O)c1Oc1ccccc1	TNAP inh no acc 72
O=C1C2C3C=CC(C3)C2C(=O)N1c1ccc2ccccc2n1 (stereo not drawn)	none
Cc1ccc(C(=O)Nc2ccccc2)cc1S(=O)(=O)Nc1ccc(Cl)cn1	none
CCOC(=O)C1=C(C)NC(=O)C1CC(=O)Nc1ccccc1 (stereo not drawn)	PMI act 2.1, PMI act hi M6P 3
Nc1n[nH]c(-c2ccc(Br)cc2)c1Cl	TNAP inh no acc 81
COc1ccc(N=Nc2nc3ccc(Br)cc3n2C)cc1	PMI act hi M6P 2.2 (no result: Rad51 HR inh)
CN(C)c1ccc(C(=S)N2CCOCC2)cc1Br	PMI act hi M6P 2.6
CCn1ccnc1CN(C)Cc1cn[nH]c1-c1ccc(F)cc1F	TNAP inh no acc 85
O=C(Cc1ccccc1)NNC(=O)Cc1ccccc1	none
CCOC(=O)N1CCN(c2nc3ccc(C(=O)c4ccccc4)cc3n3cnnc23)CC1	none (no result: TNAP inh hi DEA, TNAP act hiacc, PMI act, TNAP inh no acc, PMI act hi M6P)
COCCCNC(=S)NCCNc1nc2c(C)c(C)ccc2cc1C#N	PMI act hi M6P 2.8 (no result: Rad51 HR inh)
Cc1ccc(CNC(=O)CSCc2ccc(F)cc2)cc1	Rad51 HR inh 46
O=C1C2CC=CCC2C(=O)N1c1n[nH]c(-c2ccccc2)n1 (stereo not drawn)	TNAP inh no acc 97
CC[n+]1c(/C=C/N(C)c2ccccc2)oc2ccc(Cl)cc21	none
O=C(OCC(=O)N1CCCCCC1)c1n[nH]c(=O)c2ccccc12	none
O=C(CSc1ncn[nH]1)Nc1nc(-c2ccccc2)cs1	TNAP inh no acc 84
CCCCCCOc1ccc(C(=O)O)cc1C#N	none (no result: Rad51 HR inh)
COCCCNC(=S)N1CCCN(c2nc3c(C)c(C)ccc3cc2C#N)CC1	none (no result: PMI act, PMI act hi M6P)
NS(=O)(=O)c1cnccc1Nc1ccc(Cl)cc1	TNAP inh hi DEA 90, TNAP inh no acc 87
CC(C)Cc1c2c([nH]c(=S)c1C#N)CCCC2	PMI act hi M6P 2
COC(=O)c1ccc(N2C(=O)CC(Sc3n[nH]c(C)n3)C2=O)cc1 (stereo not drawn)	none
COc1ccc(S(=O)(=O)Nc2ccc(S(=O)(=O)N3CCOCC3)cc2)cc1C	none (no result: Rad51 HR inh)
COc1ccc(Nc2nc(N)nc(CSc3nc(C)cc(C)n3)n2)cc1	none
S=c1[nH]nc(-c2cc(-c3ccccn3)nc3ccccc23)o1	none (no result: TNAP inh hi DEA, TNAP act hiacc, PMI act, TNAP inh no acc, PMI act hi M6P)
Cc1ccc(-c2ccc(=O)n(CC(=O)NCc3ccc(F)cc3)n2)cc1	Rad51 HR inh 50
N#CCC(=O)NNC(=S)Nc1ccccc1C(F)(F)F	Rad51 HR inh 41
Cc1ccc2[nH]c(=S)cc(C)c2c1	none
Cc1[nH]nc(-c2ccc(OCc3cnn(-c4ccccc4)c3)c(C)c2O)c1Oc1ccccc1	none
CCCN1CCC(=NNc2ccc(C(=O)O)cc2)CC1	PMI act hi M6P 3
O=C(NNc1ccccc1)C(CCO)C(=O)NNc1ccccc1	PMI act hi M6P 2.4
O=C(CN(Cc1cccs1)C(=O)CCC(=O)Nc1nccs1)NCc1ccccc1	none
